PostGolgi yeast = phenotypic screen on post-Golgi transport, primary screen | post-Golgi transport phenotypic cell assay | inhibition, % at 10 µM | 98,000 tested, 0.9% active | AID 739, 2007;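 also: yeast cells grown in 1536-well plates; yeast grown about 18 h at 30C before absorbance read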
Pyk2 oligo antag = antagonists of Pyk2 self-association, primary screen, Q293 cells, FERM NanoBiT luminescence, HTS | z-score (the deposit names both 25 µM and 10 µM) | AID 1347419, 2020 | active compounds read low | Protein-tyrosine kinase 2-beta (Homo sapiens), Q14289 | 99,000 tested, 0.83% active;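 active = Z-score of -3 or lower, scaled per plate to the spread of control and sample wells; inactive = z-score above -3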;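 also: negative z-score means lost luminescence so less FERM oligomerization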
Target sequence (Q14289 whole entry, looked up): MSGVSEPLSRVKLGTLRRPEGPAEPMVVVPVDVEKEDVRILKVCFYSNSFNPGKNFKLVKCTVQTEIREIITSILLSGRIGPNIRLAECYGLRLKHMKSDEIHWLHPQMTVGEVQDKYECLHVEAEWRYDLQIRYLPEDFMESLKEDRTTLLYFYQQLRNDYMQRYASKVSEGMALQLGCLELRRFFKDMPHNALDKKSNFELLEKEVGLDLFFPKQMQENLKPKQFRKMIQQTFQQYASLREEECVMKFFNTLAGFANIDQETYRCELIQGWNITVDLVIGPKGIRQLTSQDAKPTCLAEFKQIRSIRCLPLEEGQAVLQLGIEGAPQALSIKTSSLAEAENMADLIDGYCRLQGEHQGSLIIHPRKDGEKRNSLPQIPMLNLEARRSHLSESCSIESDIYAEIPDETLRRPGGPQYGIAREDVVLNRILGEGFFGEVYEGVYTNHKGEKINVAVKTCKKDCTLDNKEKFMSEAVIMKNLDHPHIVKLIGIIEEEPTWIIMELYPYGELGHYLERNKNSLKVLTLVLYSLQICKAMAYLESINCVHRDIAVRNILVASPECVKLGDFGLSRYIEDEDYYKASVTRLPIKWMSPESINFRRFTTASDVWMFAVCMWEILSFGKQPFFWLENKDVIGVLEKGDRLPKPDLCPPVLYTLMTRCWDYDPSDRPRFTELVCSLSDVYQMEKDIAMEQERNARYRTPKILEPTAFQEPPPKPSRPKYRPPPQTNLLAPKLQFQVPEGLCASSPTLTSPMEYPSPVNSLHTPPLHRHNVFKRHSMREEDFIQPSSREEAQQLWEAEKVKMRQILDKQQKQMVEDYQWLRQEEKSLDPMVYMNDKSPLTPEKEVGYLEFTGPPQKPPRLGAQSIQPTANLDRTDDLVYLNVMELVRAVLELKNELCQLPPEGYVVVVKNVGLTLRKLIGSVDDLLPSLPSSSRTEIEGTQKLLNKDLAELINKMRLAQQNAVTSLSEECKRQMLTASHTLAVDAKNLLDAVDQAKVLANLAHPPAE
PostGolgi ctrl = growth inhibition of yeast control strain, primary screen, counter-screen for post-Golgi transport modulator project. efflux-deficient yeast background strain, growth absorbance A615, 16 h. inhibition, % at 10 µM. 98,000 tested, 5% active. AID 738, 2007
FAK blocker = FAK kinase inhibitors, primary screen, biochemical | Focal adhesion kinase 1 (Homo sapiens), Q05397 | biochemical FAK kinase activity assay | 97,000 tested, 0.84% active | inhibition, %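 (tested at 7 µM)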; in the data active = inhibition above about 19%;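 also: 0% = DMSO and 100% = reference compound high control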
Calb biofilm kill = clotrimazole potentiators killing Candida biofilms, primary screen, with clotrimazole, Alamar Blue; C. albicans biofilm + clotrimazole; inhibition, % at 6 µM; 85,000 tested, 0.14% active;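 active = inhibition above 20%; inactive = inhibition below 20%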;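 also: preformed 24 hr biofilms exposed to compound for 48 hr; 0% = biofilm without compound and 100% = blank killed by clotrimazole plus chlorhexidine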
tolC growth inh = growth inhibitors of E. coli tolC mutant, primary screen, strain BW25113 ΔtolC::kan, 384-well | OD615 | growth inhibition, % at 10 µM (by protocol) | 65,000 tested, 2.2% active;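 active = growth inhibition at or above a cutoff equal to the mean over every tested compound plus 3 SD, cut at about 60% in these data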;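 also: growth measured after 20 h incubation at 37 °C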
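Material: E. coli BW25113 ΔtolC::kan, tolC deletion mutant strain. Measure: percent growth inhibition. Schedule: 37 °C, 20 h exposure. Doses: single-point testing at 10 µM. Signal: A615 absorbance measurement. Buffer or medium: kanamycin-containing LB broth (50 µg/mL).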
* hit, by the source's call; · = not tested or not shown. An excerpt weighted towards active compounds, which were near 6.9% of everything screened. Rule as the data show it, unless noted: active = inhibition above about 30%; inactive = the rest.

SMILES	PostGolgi yeast	Pyk2 oligo antag	PostGolgi ctrl	FAK blocker	Calb biofilm kill	tolC growth inh
CCOc1cc2[nH]c(=S)n(CCCN3CCOCC3)c(=O)c2cc1OCC	2.3	1.19	26.5	·	9.4	-6.5
COc1ccc2[nH]c(=O)c(CN(C3CCCCC3)C(c3nnnn3Cc3ccco3)C(C)C)cc2c1 (stereo unspecified)	4.2	0.4	2.0	12.1	5.9	19.4
COc1cc(OC)cc(-c2nnc(SCC(=O)N3CCCC3)o2)c1	5.1	0.46	35.1*	-9.2	4.7	8.1
O=C(Cc1ccc(Cl)cc1)Nc1ccc(N2CCN(C(=O)c3ccco3)CC2)cc1	-3.7	0.14	43.3*	2.1	4.9	9.4
CS(=O)(=O)N(CC(O)CON=C1c2ccccc2-c2ccccc21)c1ccc(F)cc1 (stereo unspecified)	0.5	-0.92	1.2	1.5	7.5	·
COc1cc(/C=C/C(=O)c2ccc(Cl)s2)cc(OC)c1O	19.7	-1.84	44.7*	-2.2	·	·
N#Cc1c(NC(=O)c2ccncc2)sc2c1CCC2	2.1	-0.13	30.5*	1.7	3.9	8.7
CC(=O)Nc1ccc(-c2csc(NCc3ccco3)n2)cc1	·	0.13	·	2.2	10.8	·
CC1(C)CC(NC(=O)c2cccc3ccccc23)CC(C)(C)N1	0.8	0.64	-3.7	0.6	6.1	·
Cc1ncsc1CCOC(=O)C12CC3CC(CC(C3)C1)C2	-2.6	-0.32	46.4*	2.7	·	·
C/C=C/c1ccc(OCCCCn2cncn2)c(OC)c1	1.8	0.48	31.1*	2.5	6.6	-0.3
C/C(CC(C)(C)C1CCCCC1)=N\NC(N)=S	106.7*	1.51	100.2*	2.5	9.8	·
CC(Sc1nnc(C(F)(F)F)n1C)C(=O)NC(N)=O (stereo unspecified)	1.9	-0.17	12.9	-3.0	5.9	·
c1ccc(-c2csc(N3CCN(c4ccccn4)CC3)n2)cc1	-3.2	-0.39	40.6*	-1.0	-1.9	88.1*
CCc1cc2c(=O)c(-c3nc4ccccc4n3C)coc2c(CN2CCN(C)CC2)c1O	-6.5	0.95	8.0	0.8	0.1	2.4
Cc1ccc(-c2nnn(CC(=O)N3CCN(c4nc5ccccc5s4)CC3)n2)cc1	-10.7	1.27	1.7	0.7	0.6	-2.4
Cc1ccc2nc(N3C(=O)C(O)=C(C(=O)c4cc5ccccc5o4)C3c3cccs3)sc2c1 (stereo unspecified)	-7.1	0.11	6.5	4.5	·	·
Cc1ccc(C)c(-n2nnnc2SCC(=O)NCCC2=CCCCC2)c1	-1.4	-0.44	38.6*	-0.6	5.6	58.4
COC(=O)c1ccc(NC(=O)Nc2ccc(F)c(Cl)c2)cc1	3.0	-0.76	35.4*	-0.9	-2.2	·
Cc1ccc(Sc2ccc(NC(=O)c3ccc(S(C)(=O)=O)cc3Cl)cc2)cc1	-10.8	0.93	6.2	-51.3	·	·
CC(C)[C@@H]1CC[C@@H](C)c2c(-c3ccccc3)n[nH]c21	4.6	-0.59	40.7*	8.2	·	·
COc1ccc(-n2c(Cc3cc(=O)[nH]c(=O)[nH]3)nnc2SCC(=O)NC2CCCC2)cc1	-7.0	·	4.3	-1.7	-1.8	-9.9
CC(C)(C)C(=O)/C=C(N)/C=C/c1ccccc1	-2.5	0.53	32.6*	0.5	-0.4	18.7
COc1cc2ccccc2cc1C(=O)Nc1ccccc1N1CCN(S(C)(=O)=O)CC1	19.2	-0.45	37.9*	2.0	2.0	14.6
O=C1c2[nH]nc(-c3ccccc3O)c2C(c2ccccc2)N1Cc1ccco1 (stereo unspecified)	0.6	-1.58	38.3*	0.6	0.1	98.3*
SMILES	PostGolgi yeast	Pyk2 oligo antag	PostGolgi ctrl	FAK blocker	Calb biofilm kill	tolC growth inh
CCN(CC)c1ccc(-c2nn3c(-c4cccnc4)nnc3s2)cc1	-14.0	-1.95	39.2*	6.4	·	18.2
CC1CN(C(=O)c2cc3c(s2)CCC3)CC(C)O1 (stereo unspecified)	9.0	-0.08	22.8	4.2	4.3	-13.7
CCc1cc2c(=O)c(-c3ccc4c(c3)OCCO4)coc2cc1OC(=O)c1ccco1	-22.4	-3.53*	-0.5	3.5	-0.5	0.6
Cc1ccc(S(=O)(=O)Cn2nnnc2CN2CCOCC2)cc1	3.3	-0.11	9.7	-1.3	5.2	-23.6
CC(C)N(C(=O)CSc1nnc(-c2cc3ccccc3cc2O)n1Cc1ccco1)C(C)C	-3.2	0.17	14.2	-0.3	3.8	25.2
CCOC(=O)c1ccc(NC(=O)COc2ccccc2OC)cc1	-3.0	0.99	21.4	1.9	·	3.6
CCOC(=O)Nc1ccc2c(c1)N(C(=O)N1CCN(C)CC1)c1ccccc1S2	-1.9	-1.93	8.5	-3.3	1.3	64.9*
CN(C)C(=O)CCc1nc(-c2ccc(C(C)(C)C)cc2)no1	-8.6	0.3	10.2	5.5	3.2	35.8
Cc1cc(C)c(S(=O)(=O)c2ccccc2)c(OC(=O)c2c(Cl)cccc2Cl)n1	48.8*	-1.78	24.1	-0.4	13.5	·
O=C(c1ccccc1)c1cc[n+]([O-])cc1	·	0.03	·	0.1	7.8	·
CCCN(CCC)c1nc(NC2CCN(C(=O)OCC)CC2)nc(OC)n1	4.1	-1.78	18.0	-8.3	2.8	80.8*
O=C(Nc1ccc(N2CCCC2)cc1)c1cccc(F)c1	12.5	-0.58	4.8	6.2	-1.0	4.2
O=C(CSc1cn(CCNC(=O)c2cccs2)c2ccccc12)NCC1CCCO1 (stereo unspecified)	-10.0	·	17.9	·	32.7*	0.6
COc1ccc(CN(Cc2ccc(OC)cc2)S(=O)(=O)c2ccc(-n3cnnn3)c(C)c2)cc1	·	0.78	·	0.4	-8.2	·
N#CCCCSc1nnc(-c2ccc(Cl)cc2)n1-c1ccccc1	15.8	-0.55	14.8	-0.9	2.4	13.1
Cc1cc(C)nc(N(C#N)Cc2ccc(Br)cc2)n1	3.5	-3.07*	26.5	-0.1	·	49.9
O=C(Cc1nc2ccccc2s1)c1ccc(O)cc1O	-6.2	·	3.7	5.3	·	0.0
COc1ccc(-c2c3c(=O)n(C)c(=O)n(C)c3cn2-c2ccccc2)cc1	4.4	0.28	25.4	4.0	4.0	96.0*
Cn1c(SCc2nnc(-c3ccccc3Br)o2)nc2sc3c(c2c1=O)CCC3	-8.6	-1.07	45.1*	·	1.1	23.7
CCn1c(SCc2ccc(C(=O)OC)o2)nc2sc3c(c2c1=O)CCCC3	-2.6	-1.13	6.5	-2.7	3.5	16.7
COC(=O)c1cnc(SC)nc1C	-8.2	0.28	0.1	-2.8	·	·
CNC(=O)CN(C1CCCCC1)S(=O)(=O)c1ccc(OC)c(Cl)c1	-2.5	0.48	3.6	3.3	6.1	2.0
O=C(C/C=N\OCc1c(Cl)cccc1Cl)Oc1ccc(Cl)cc1Cl	-2.7	1.07	18.0	2.5	1.1	·
COc1ccc(CNc2nc(NCc3ccc(OC)c(OC)c3)n(C(=O)c3cccs3)n2)cc1OC	-1.6	-3.43*	8.3	3.8	·	·
Cn1c(=O)n(CCCOc2ccc(Br)cc2)c2ccccc21	-0.7	0.38	38.5*	3.3	6.2	100.0*
O=[N+]([O-])c1cc(Cl)cc(/C=N\Nc2ccccn2)c1O	80.0*	0.11	19.3	0.0	·	·
CCOC(=O)c1ccc(N=c2sc(C(=O)OC)cc(=O)n2C2CC2)cc1	4.8	-0.08	32.5*	1.5	-1.8	-9.2
CC(C)(C)NC(=O)C1CCC(C)(C(=O)O)C1(C)C (stereo unspecified)	-4.5	1.7	6.1	-0.6	5.5	-24.2
Oc1ccc(Br)cc1-c1nc2cnccn2c1NC1CCCC1	6.3	-0.48	62.7*	·	6.9	97.0*

Compound activity as filed in PubChem BioAssay.
